{"data": "Measurements from different studies", "DHFR": "Dihydrofolate reductase (DHFR, Homo sapiens, UniProt P00374)", "Tmem97": "Sigma intracellular receptor 2 (Tmem97, Rattus norvegicus, UniProt Q5U3Y7)"}
{"target": "DHFR", "observed": "enzyme activity", "action": "inhibitor", "concentration": "500 µM", "endpoint": "inhibition", "result": "84.4%", "Compound": "Cc1ccc(NC(=S)NN=Cc2ccc(N3CCCCC3)cc2)cc1"}
{"target": "Rho-associated protein kinase 1 (ROCK1, Homo sapiens, UniProt Q13464)", "observed": "enzyme activity", "action": "inhibitor", "concentration": "10 µM", "endpoint": "inhibition", "result": "≥ 50%", "Compound": "CC(C)OC(=O)CNc1cccc(CN(Cc2ccc(-n3cccn3)cc2)S(=O)(=O)c2cccnc2)n1"}
{"target": "DHFR", "observed": "enzyme activity", "action": "inhibitor", "concentration": "500 µM", "endpoint": "inhibition", "result": "87.5%", "Compound": "Cc1cccc(C)c1NC(=S)NN=Cc1ccc(N2CCCCC2)cc1"}
{"target": "Serine/threonine-protein kinase MRCK gamma (CDC42BPG, Homo sapiens, UniProt Q6DT37)", "observed": "enzyme activity", "action": "inhibitor", "concentration": "1 µM", "endpoint": "remaining activity", "result": "102%", "Compound": "COc1cc(-c2cncc3c2CN(C)Cc2cc(N4CCNCC4)ccc2-3)cc(OC)c1OC"}
{"target": "Tmem97", "observed": "ligand displacement", "technique": "radioligand", "concentration": "1 µM", "endpoint": "inhibition", "result": "0%", "Compound": "C[C@H]1c2nc3ccccc3c(-c3ccccc3)c2[C@H]2C[C@@H]1N(Cc1ccccc1)C[C@]2(C)O"}
{"target": "DNA topoisomerase 2-alpha (TOP2A, Homo sapiens, UniProt P11388)", "observed": "enzyme activity", "action": "inhibitor", "concentration": "31.5 µM", "endpoint": "inhibition", "result": "0%", "Compound": "COc1cc([C@@H]2c3cc4c(cc3[C@@H](O[C@@H]3O[C@@H]5CO[C@@H](C)O[C@H]5[C@H](O)[C@H]3O)[C@H]3COC(=O)[C@H]23)OCO4)cc(OC)c1O"}
{"target": "DHFR", "observed": "enzyme activity", "action": "inhibitor", "concentration": "500 µM", "endpoint": "inhibition", "result": "83.7%", "Compound": "S=C(NN=Cc1ccc(N2CCCCC2)cc1)Nc1cccc(Br)c1"}
{"target": "Casein kinase I isoform delta (CSNK1D, Homo sapiens, UniProt P48730)", "observed": "binding", "technique": "competition with immobilised ligand", "concentration": "10 µM", "endpoint": "remaining binding", "result": "100%", "Compound": "Cc1cc([C@@H](C)Nc2ccccc2C(=O)O)c2nc(N3CCC(F)(F)CC3)c(C#N)c(=O)n2c1"}
{"target": "Activin receptor type-2B (ACVR2B, Homo sapiens, UniProt Q13705)", "observed": "enzyme activity", "action": "inhibitor", "technique": "radiometric", "concentration": "1 µM", "endpoint": "remaining activity", "result": "119%", "Compound": "CNc1ncc2c(/C=C/C(=O)N3CCC(OC)CC3)nn(Cc3cccc(C(F)(F)F)c3)c2n1"}
{"target": "Tmem97", "observed": "ligand displacement", "technique": "radioligand", "concentration": "1 µM", "endpoint": "inhibition", "result": "0%", "Compound": "COc1ccc(CN2C[C@](C)(O)[C@@H]3C[C@H]2[C@@H](C)c2nc4ccccc4c(-c4ccccc4)c23)cc1"}
{"target": "DHFR", "observed": "enzyme activity", "action": "inhibitor", "concentration": "500 µM", "endpoint": "inhibition", "result": "81.4%", "Compound": "Cc1ccc(CNC(=S)NN=Cc2ccc(N3CCCCC3)cc2)cc1"}
{"target": "BMP-2-inducible protein kinase (BMP2K, Homo sapiens, UniProt Q9NSY1)", "observed": "binding", "technique": "competition with immobilised ligand", "concentration": "1 µM", "endpoint": "remaining binding", "result": "90%", "Compound": "C=CC(=O)N1CCC(COCC(=O)N2CCN(c3nc(-c4cnc(N)nc4C(F)F)nc(N4CCOC[C@@H]4C)n3)CC2)CC1"}
